The compounds below were run against T1, Plu2411 (Photorhabdus laumondii, UniProt Q7N4D0) (assay: LC/MS product detection, GT-only reaction). Settings: α-UDP-GlcNAc as substrate.
T1 sequence (Q7N4D0 1-259): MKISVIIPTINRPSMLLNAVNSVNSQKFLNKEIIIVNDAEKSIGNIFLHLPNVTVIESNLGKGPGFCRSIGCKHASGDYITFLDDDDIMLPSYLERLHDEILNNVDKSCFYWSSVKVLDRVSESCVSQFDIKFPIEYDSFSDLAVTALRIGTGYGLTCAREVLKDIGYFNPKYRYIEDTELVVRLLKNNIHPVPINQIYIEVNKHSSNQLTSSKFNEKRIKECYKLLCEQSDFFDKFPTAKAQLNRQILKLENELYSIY
Format: biochemical

Structure (SMILES) | LC/MS product detection, GT-only reaction
O=c1ccn([C@@H]2O[C@H](COP(=O)(O)OP(=O)(O)O)[C@@H](O)[C@H]2O)c(=O)[nH]1 [UDP] | In the GT-only reaction, we could detect UDP and free Glc-NAc products

What follows are compounds tested against chicken egg white lysozyme (Gallus gallus, UniProt P00698) (assay: EnzChek fluorescent lysozyme assay, Dixon plot). Settings: not given.
chicken egg white lysozyme, sequence (P00698 19-147): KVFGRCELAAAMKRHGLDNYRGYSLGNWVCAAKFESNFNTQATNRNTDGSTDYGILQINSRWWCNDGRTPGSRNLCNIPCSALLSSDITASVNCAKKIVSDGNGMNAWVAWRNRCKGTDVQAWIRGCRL
Format: biochemical
How it was run: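 Substrate: fluorescein-labelled Micrococcus lysodeikticus cells (DQ lysozyme substrate). Run according to the kit's instructions. Ki values determined for oligosaccharide test compounds.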

Structure (SMILES) | Ki
CC(=O)N[C@H]1[C@@H]2OC[C@@H](O2)[C@@H](O[C@@H]2O[C@H](CO)[C@@H](O)[C@H](O)[C@H]2NC(C)=O)[C@@H]1O [compound 1, 1] | 3590 ± 1290 µM
CC(=O)N[C@H]1[C@@H]2OC[C@@H](O2)[C@@H](O[C@@H]2O[C@H](CO)[C@@H](O[C@@H]3O[C@H](CO)[C@@H](O)[C@H](O)[C@H]3NC(C)=O)[C@H](O)[C@H]2NC(C)=O)[C@@H]1O [compound 2, 2] | 170 ± 130 µM
CC(=O)N[C@H]1[C@@H]2OC[C@@H](O2)[C@@H](O[C@@H]2O[C@H](CO)[C@@H](O[C@@H]3O[C@H](CO)[C@@H](O[C@@H]4O[C@H](CO)[C@@H](O)[C@H](O)[C@H]4NC(C)=O)[C@H](O)[C@H]3NC(C)=O)[C@H](O)[C@H]2NC(C)=O)[C@@H]1O [compound 3, 3] | 300 ± 270 µM
CC(=O)N[C@H]1[C@H](O[C@H]2[C@H](O)[C@@H](NC(C)=O)[C@@H]3OC[C@H]2O3)O[C@H](CO)[C@@H](O[C@@H]2O[C@H](CO)[C@@H](O)[C@H](O)[C@H]2N)[C@@H]1O [compound 4, 4] | 400 ± 230 µM
CC(=O)N[C@H]1[C@H](O[C@H]2[C@H](O)[C@@H](NC(C)=O)[C@@H]3OC[C@H]2O3)O[C@H](CO)[C@@H](O[C@@H]2O[C@H](COP(=O)(O)O)[C@@H](O)[C@H](O)[C@H]2N)[C@@H]1O [compound 5, 5] | 750 ± 410 µM

— PMC4224617 (Chemistry & biology, 2014)
